CDK5 p35 inh: inhibitors of human CDK5/p35 kinase, primary screen, biochemical, single concentration | Cyclin-dependent kinase 5 (Homo sapiens) + Cyclin-dependent kinase 5 activator 1 (Homo … | Recombinant CDK5/p35, ADP-Glo luminescence, 60 min | inhibition, % at 10 µM | hit rate 0.01% among 330,000 | AID 488839, 2010;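 active = highest replicate inhibition of at least 50% and at least 75% of replicates reaching 50%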
Target sequence (Q00535 whole entry, looked up): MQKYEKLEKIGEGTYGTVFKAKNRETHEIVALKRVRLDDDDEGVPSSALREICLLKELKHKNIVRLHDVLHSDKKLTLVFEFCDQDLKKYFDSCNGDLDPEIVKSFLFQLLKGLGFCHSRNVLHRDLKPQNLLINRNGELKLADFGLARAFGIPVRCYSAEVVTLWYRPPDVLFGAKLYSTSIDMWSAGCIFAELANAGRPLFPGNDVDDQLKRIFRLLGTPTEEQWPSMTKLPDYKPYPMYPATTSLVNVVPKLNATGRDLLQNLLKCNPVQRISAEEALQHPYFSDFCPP
Target sequence (Q15078 whole entry, looked up): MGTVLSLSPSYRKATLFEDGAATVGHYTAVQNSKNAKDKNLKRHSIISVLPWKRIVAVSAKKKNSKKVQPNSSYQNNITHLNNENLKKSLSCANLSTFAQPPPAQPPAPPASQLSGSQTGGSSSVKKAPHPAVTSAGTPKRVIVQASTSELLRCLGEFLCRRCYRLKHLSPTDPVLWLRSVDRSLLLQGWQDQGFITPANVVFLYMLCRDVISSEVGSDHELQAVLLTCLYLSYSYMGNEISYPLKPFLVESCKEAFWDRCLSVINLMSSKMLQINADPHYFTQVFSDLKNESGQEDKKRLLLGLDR
DYRK1A inh: rat Dyrk1A kinase inhibitors, primary screen, biochemical, single point, plate reader; ADP-Glo luminescence, NFATc1 peptide; inhibition, % at 12.5 µM; hit rate 0.43% among 310,000; AID 504441, 2011
SR-BI HDL uptake: inhibitors of SR-BI mediated HDL lipid uptake, primary screen, ldlA[mSR-BI] cells, fluorescence, single point; Scavenger receptor class B member 1 (Mus musculus), Q61009; ldlA[mSR-BI] CHO cells, DiI-HDL uptake fluorescence, 3 h; inhibition, % at 12.5 µM; hit rate 0.96% among 320,000; AID 488896, 2010;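 active = mean replicate inhibition of at least 70% and a set share of replicates each scoring 70 or more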
NSD2 inh: NSD2 histone methyltransferase inhibitors, primary screen, biochemical, AlphaScreen, single concentration, set 2; inhibition, % at 12.5 µM; AID 743445, 2014; hit rate 0.54% among 310,000; NSD2 peptide methylation, 120 min
dFosB act-1: activators of delta FosB homodimer, primary screen, biochemical, fluorescence polarization, TAMRA-CDK5 oligo, single point | Protein FosB (Mus musculus), P13346 | purified delta FosB; percent of positive-control signal above neutral wells | activation, % at 25 µM | hit rate 0.99% among 340,000 | AID 493131, 2011;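 active = mean activation above about 17%, with every replicate also reaching it, limit read from the data, passing the limit was not always enough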
SR-BI uptake up: activators of SR-BI mediated DiI-HDL uptake, primary screen, ldlA[mSR-BI] CHO cells, DiI fluorescence | 3 h; 100 = double the neutral-control signal | activation, % at 12.5 µM | hit rate 0.096% among 320,000 | AID 504775, 2011;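 active = mean replicate activation of at least 60% and every replicate at or above 60%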
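Test system: SR-BI-overexpressing, LDLR-lacking CHO cells; Medium: Ham's F12 with 0.5% BSA, HEPES 25 mM, pH 7.4; Schedule: 3 h, 37 °C; Technique: bottom-read fluorescence, 550/595 nm.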
dFosB act-2: activators of mouse delta FosB DNA binding, confirmation, biochemical, fluorescence polarization, TAMRA-CDK5 oligo, cherry-picked samples; shares compounds with dFosB act-1; purified delta FosB; normalised: neutral wells 0, positive control 100; activation, % at 24.9 µM; 2,400 tested, under 10 active; AID 588690, 2011;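 active = highest replicate activation at or above 34% and every replicate reaching that threshold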;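 note: higher polarization means more probe DNA bound by delta FosB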
A number is an active result; . = inactive; ? = inconclusive; / = no result shown. A selection: hits, their analogues and other compounds. The true share with any hit is near 2.5%. Cut-off read from the data, not from the text of the source, unless noted: active = inhibition above about 50%; inactive = the rest.

SMILES | CDK5 p35 inh | DYRK1A inh | SR-BI HDL uptake | NSD2 inh | dFosB act-1 | SR-BI uptake up | dFosB act-2
c1ccc(CNc2ncnc3ccccc23)cc1 | . | . | . | . | . | . | /
CS(=O)(=O)c1ccc2nc(NC(=O)Nc3ccccc3F)sc2c1 | . | . | . | . | 20 | . | .
CC(=O)Nc1ccc(NC(=O)CNC(=O)c2sc3ccccc3c2Cl)cc1 | . | . | . | . | 42 | . | .
Cn1cc(S(=O)(=O)N2CCCC2)cc1C(=O)O | . | / | . | . | . | . | /
COc1cc(CC2C(=O)OCC2C(=O)c2ccc3c(c2)OCO3)cc(OC)c1OC (stereo unspecified) | . | . | . | . | . | . | /
CCOc1ccc(S(=O)(=O)Nc2cccc(C(=O)NCC(C)(C)N3CCOCC3)c2)cc1 | . | . | . | . | . | . | /
O=C(NCc1ccc2c(c1)OCO2)c1ccc2c(=O)n(C3CCCC3)c(=O)[nH]c2c1 | . | . | . | / | 39.9 | . | .
O=C(Nc1ccccc1Cl)N(Cc1nc2ccccc2c(=O)[nH]1)Cc1cccs1 | . | . | . | . | 33 | . | .
NC(=O)Nc1ccc(C(=O)OCC(=O)Nc2sccc2C(N)=O)cc1 | . | . | . | / | 17 | . | .
CCOC(=O)c1sc(NC(=O)CN2C(=O)c3cccc4cccc(c34)C2=O)nc1C | . | . | . | . | 47 | . | .
Nc1nonc1-n1nnc(C(=O)N/N=C/c2cccs2)c1-c1ccc2c(c1)OCO2 | . | . | . | . | . | . | /
NC(=O)CC(NC(=O)Cc1cccc2ccccc12)c1ccc(NCc2ccccc2)c([N+](=O)[O-])c1 (stereo unspecified) | . | . | . | / | 47.1 | . | .
O=C(CSc1nnc(NC(=O)C2CC2)s1)Nc1cccc(F)c1 | . | . | . | . | 28.4 | . | .
CCC1CCCCN1C(=O)CSc1n[nH]c(N)n1 (stereo unspecified) | . | / | . | . | . | . | /
CC[C@H](C)[C@H]1CNC(=S)N1CC1CCN(CCCCc2ccccc2)CC1 | . | / | . | / | . | . | /
COc1ccccc1NC(=O)C(C)OC(=O)C1CCN(S(=O)(=O)c2ccccc2C(F)(F)F)CC1 (stereo unspecified) | . | . | . | . | . | . | /
CC(=O)Nc1cccc(-c2cc(NC(C)=O)c3ncc(-c4ccc(C(C)=O)cc4)n3c2)c1 | / | / | / | . | / | / | /
C/C(=C\C=C(C#N)C#N)c1cc(C#N)c(N)o1 | . | . | . | . | 83.7 | . | ?
Nc1nonc1-c1nc2ccccc2n1CC(=O)Nc1ccccc1 | . | . | . | . | 33 | . | .
NS(=O)(=O)c1ccc(NC(=O)c2cccc(N3C(=O)c4ccccc4C3=O)c2)cc1 | . | . | . | . | 111.3 | . | .
Cc1ccc(CNC(=O)CCCn2nc(C)n3ccnc3c2=O)cc1 | . | . | . | / | . | . | /
COc1ccc(C(=O)Sc2ccc(Cl)cc2)cc1OC | . | . | . | . | 20.7 | . | .
COc1cccc(C2c3c(oc4cc(C)c(C)cc4c3=O)C(=O)N2CCCN(C)C)c1 (stereo unspecified) | . | . | . | / | 38.3 | . | .
COc1ccc(OC)c(NC(=O)C(CC(C)C)NC(=O)C2CCCCC2)c1 (stereo unspecified) | . | . | . | / | . | . | /
COc1cc(NC(=O)CCCn2c(=S)[nH]c3ccccc3c2=O)cc(OC)c1OC | . | / | . | . | . | . | /
SMILES | CDK5 p35 inh | DYRK1A inh | SR-BI HDL uptake | NSD2 inh | dFosB act-1 | SR-BI uptake up | dFosB act-2
Cc1ccc(-n2c(SCC(=O)NCc3ccco3)nc3sc(C)c(C)c3c2=O)cc1 | . | . | . | . | 31 | . | .
Cc1ccc(-c2c(C(=O)N/N=C/c3ccc4c(c3)OCO4)nnn2-c2nonc2N)cc1 | / | / | 76 | . | 45 | . | .
CCn1c(SCC(=O)N2CCC(C)CC2)nc2c(c1=O)SCC2 | . | . | . | . | . | . | /
COCCN(Cc1cc2ccc(C)cc2[nH]c1=O)S(=O)(=O)c1ccccc1 | . | . | / | . | . | / | /
O=C(Nc1ccc(Cl)c(Cl)c1)C1C2C=CC3(O2)C1C(=O)N(CCN1CCCCC1)C3C(=O)NC1CCCCC1 (stereo unspecified) | . | . | . | . | . | . | /
O=C(N/N=C/c1ccncc1)c1ccc(NC(=O)c2ccc(Cl)cc2)cc1 | . | . | . | . | 65.2 | . | .
NNc1ccc2c(C(F)(F)F)cc(C(F)(F)F)nc2n1 | . | . | . | . | . | . | /
COc1cccc(CNc2nc3cc(-c4ccccc4C)sc3c(=O)n2C)c1OC | / | / | / | . | / | / | /
Cn1c(SCC(=O)Nc2ccc(S(=O)(=O)Nc3nccs3)cc2)nc2sc3c(c2c1=O)CCCC3 | / | / | / | . | / | / | /
NS(=O)(=O)c1ccc(NC(=O)COC(=O)c2cn(-c3ccccc3)nc2-c2ccccc2)cc1 | . | . | . | . | . | . | /
O=C(CN1C(=O)CCSc2ccc(S(=O)(=O)N3CCOCC3)cc21)Nc1cccc(F)c1 | . | . | . | . | . | . | /
COc1ccccc1NC(=O)Nc1nc2ccc(S(N)(=O)=O)cc2s1 | . | . | . | . | 49 | . | .
CC(=O)Nc1cccc(NC(=O)Nc2cccc3ccccc23)c1 | . | . | . | . | 21 | . | .
CCCCc1ccc(NC(=O)CSc2nc3ncccc3[nH]2)cc1 | . | . | . | . | 20 | . | .
Cc1ccc(OCCCCN(C)Cc2ccccc2)c(Br)c1 | . | . | . | . | 25 | . | .
Cc1ccc(-c2cc(C(=O)N/N=C/c3c(C)nn(C)c3C)c3ccccc3n2)cc1C | . | . | 86 | . | 43 | . | .
CC(C)c1ccc2[nH]c3nc(SCC(=O)NC4CC4)nnc3c2c1 | . | . | / | . | 30 | / | .
CC(C)OCc1ccc(C(=O)N2CCN(CC(=O)N3CCCC3)CC2)cc1 | . | / | . | . | . | . | /
CN1C(=O)c2ccc(NC(=O)c3ccc(Cl)cc3Cl)cc2C1=O | . | . | . | . | . | . | /
CCc1ccccc1OCC(=O)Nc1ccc(N2CCCC2)cc1C | . | . | . | . | ? | . | /
Cc1ccc2nc(SCC(=O)Nc3ccc4sc(C)nc4c3)c(C#N)cc2c1 | . | . | . | . | 25 | . | .
COc1ccc(C(=O)N2CCN(CCNC(=O)C(=O)Nc3ccc(Br)cc3)CC2)cc1 | . | / | . | . | . | . | /
COc1ccc(-c2cc(C(=O)Nc3cccnc3)c3ccccc3n2)cc1OC | . | . | . | . | . | . | /

Source: PubChem (Broad Institute)
